A word on the IC50: it is the midpoint of a concentration-inhibition curve.

Structures are written as SMILES.

The first series concerns the target T1, Aromatase (Homo sapiens, UniProt P11511).
T1 sequence (P11511 whole entry): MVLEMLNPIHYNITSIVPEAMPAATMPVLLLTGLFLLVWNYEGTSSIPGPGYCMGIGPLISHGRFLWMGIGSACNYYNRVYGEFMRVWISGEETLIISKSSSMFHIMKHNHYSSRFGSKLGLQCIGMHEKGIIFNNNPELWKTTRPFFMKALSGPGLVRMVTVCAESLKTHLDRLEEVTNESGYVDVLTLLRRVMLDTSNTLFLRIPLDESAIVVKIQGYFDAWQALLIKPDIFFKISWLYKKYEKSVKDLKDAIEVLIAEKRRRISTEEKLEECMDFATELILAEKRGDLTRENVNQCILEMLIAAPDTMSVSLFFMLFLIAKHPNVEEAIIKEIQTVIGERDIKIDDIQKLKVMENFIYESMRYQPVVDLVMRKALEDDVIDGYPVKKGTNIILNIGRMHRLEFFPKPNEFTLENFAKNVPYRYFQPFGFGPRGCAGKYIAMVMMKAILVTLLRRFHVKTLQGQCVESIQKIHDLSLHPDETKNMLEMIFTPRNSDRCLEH
Briefly: Inhibition of human aromatase using androstenedione as substrate assessed as remaining estrone level at 10 uM after 30 mins by LC-MS/MS analysis relative to control. To be noted: 0.5 h, read-out: Activity. Summed up:
(§1)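 cDNA-expressed human CYP19A1 supersomes at 0.05 mg/mL, with 1 µM androstenedione, 3.3 mM MgCl2 and an NADPH-generating system (glucose-6-phosphate, β-NADP+, glucose-6-phosphate dehydrogenase) in 0.1 M potassium phosphate, pH 7.4. Incubated 30 min at 37 °C, stopped with ethyl acetate plus cortisone internal standard, then liquid–liquid extraction. Estrone quantified by LC–MS/MS as % of control. Single concentration, mean of duplicates.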
Regarding `O=C1/C(=C/c2ccc(O)c(O)c2)Oc2cc(O)ccc21` [SULFURETIN], the activity at 10 µM came out at 99%.
Regarding `O=C(O)c1cc(O)c(O)c(O)c1` [GALLIC ACID], the activity at 10 µM was found to be 112%.
Turning to `O=C(O)c1ccc(O)c(O)c1` [PROTOCATECHUIC ACID], the activity at 10 µM was 83.5%.
Take `O=C1c2ccc(O)cc2O[C@H](c2ccc(O)c(O)c2)[C@H]1O` (relative stereo) [FUSTIN]: the activity at 10 µM is 110%.
As to `Oc1cccc(O)c1` [RESORCINOL], the activity at 10 µM stood at 91.8%.
Turning to `O=c1c(O)c(-c2ccc(O)c(O)c2)oc2cc(O)ccc12` [FISETIN], the activity at 10 µM came out at 117%.
In the case of `O=c1c(O)c(-c2ccc(O)c(O)c2)oc2cc(O)cc(O)c12` [QUERCETIN], the activity at 10 µM was determined as 96%.
As to `O=C1c2c(O)cc(O)cc2O[C@H](c2ccc(O)c(O)c2)[C@H]1O` [(+)-TAXIFOLIN], the activity at 10 µM amounted to 90.7%.
For the molecule `C[C@]12CCC(=O)C(O)=C1CC[C@@H]1[C@@H]2CC[C@]2(C)C(=O)CC[C@@H]12` [FORMESTANE], the activity at 10 µM amounted to 5.1%.
As to `O=C(O)c1ccc(O)cc1` [PARABEN], the activity at 10 µM came out at 91.8%.
Turning to `O=C(/C=C/c1ccc(O)c(O)c1)c1ccc(O)cc1O` [BUTEIN], the activity at 10 µM was 87.5%.
Same read-out and setting: in the case of `O=Cc1ccc(O)cc1O` it was 91.7%; in that of `O=C1c2ccc(O)cc2O[C@H](c2ccc(O)cc2)[C@H]1O` [GARBANZOL], 99.3%.
For the molecule `O=C(O)c1ccc(O)cc1O` [2,4-DIHYDROXYBENZOIC ACID], the activity at 10 µM is 93.9%.
Regarding `O=c1c(O)c(-c2ccc(O)cc2)oc2cc(O)ccc12` [RESOKAEMPFEROL], the activity at 10 µM worked out at 102%.

In another series the target is T1, Aromatase. Nature of the series: Inhibition of human aromatase using androstenedione as substrate assessed as estrone formation at 10 uM after 30 mins by LC-MS/MS analysis.
Conditions: not given
A digest of the protocol: as §1
Consider `C[C@]12CCC(=O)C(O)=C1CC[C@@H]1[C@@H]2CC[C@]2(C)C(=O)CC[C@@H]12` [FORMESTANE], for which the IC50 was found to be 470 nM.

The series is the same for the next values; noted with them: human, 0.5 h, 10 µM.
For `C[C@]12CCC(=O)C(O)=C1CC[C@@H]1[C@@H]2CC[C@]2(C)C(=O)CC[C@@H]12` [FORMESTANE], the “inhibition (INH)” value is “Dose-dependent effect”.

The values are drawn from ChEMBL document CHEMBL3233005 (Bioorg Med Chem Lett, 2014).
